Assay results published in ChEMBL document CHEMBL4145468, “Synthesis and biological evaluation of new steroidal pyridines as potential anti-prostate cancer agents” (Eur J Med Chem, 2018).

Tests used:
[1] = tested on: PC-3; test: Antiproliferative activity against human PC3 cells after 72 hrs by MTT assay; assay type: functional, cell-based; settings: PC-3, 72 h
In short: (§1)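 Exponentially growing cells, 4×10^3/well, attached 24 h, then medium replaced with fresh medium holding graded compound concentrations for 72 h. MTT (5 mg/mL stock) added for 4 h, formazan dissolved in DMSO, absorbance at 570 nm; IC50 calculated from dose-response data.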

[2] = tested on: ECa-109 cell line; test: Antiproliferative activity against human EC109 cells after 72 hrs by MTT assay; assay type: functional, cell-based; settings: ECa-109, 72 h; in short: as §1
[3] = tested on: MGC-803; test: Antiproliferative activity against human MGC803 cells after 72 hrs by MTT assay; assay type: functional, cell-based; settings: MGC-803, 72 h; in short: as §1
[4] = tested on: GES1; test: Antiproliferative activity against human GES-1 cells after 72 hrs by MTT assay; assay type: cell-based; settings: GES1, 72 h; in short: as §1
[5] = tested on: LNCaP; test: Antiproliferative activity against human LNCAP cells after 72 hrs by MTT assay; assay type: functional, cell-based; in short: as §1

Compound	IC50 [1]	IC50 [2]	IC50 [3]	IC50 [4]	IC50 [5]
CCOc1cc(-c2ccc(Br)cc2)cc([C@H]2CC[C@H]3[C@@H]4CC=C5C[C@@H](O)CC[C@]5(C)[C@H]4CC[C@]23C)n1	> 32 µM	> 32 µM	> 32 µM	> 32 µM	–
CCOc1cc(-c2ccccc2)cc([C@H]2CC[C@H]3[C@@H]4CC=C5C[C@@H](O)CC[C@]5(C)[C@H]4CC[C@]23C)n1	31.1 µM	> 32 µM	> 32 µM	> 32 µM	–
CCOc1cc(-c2ccc(S(C)(=O)=O)cc2)cc([C@H]2CC[C@H]3[C@@H]4CC=C5C[C@@H](O)CC[C@]5(C)[C@H]4CC[C@]23C)n1	> 32 µM	31.3 µM	> 32 µM	> 32 µM	–
CCOc1nc([C@H]2CC[C@H]3[C@@H]4CC=C5C[C@@H](O)CC[C@]5(C)[C@H]4CC[C@]23C)cc(-c2ccc(F)cc2)c1C#N	> 32 µM	> 32 µM	> 32 µM	> 32 µM	–
CCOc1cc(-c2ccc(C)cc2)cc([C@H]2CC[C@H]3[C@@H]4CC=C5C[C@@H](O)CC[C@]5(C)[C@H]4CC[C@]23C)n1	> 32 µM	> 32 µM	> 32 µM	> 32 µM	–
CCOc1nc([C@H]2CC[C@H]3[C@@H]4CC=C5C[C@@H](O)CC[C@]5(C)[C@H]4CC[C@]23C)cc(-c2cc(F)cc(F)c2)c1C#N	6.99 µM	20 µM	12.3 µM	> 32 µM	–
CCOc1nc([C@H]2CC[C@H]3[C@@H]4CC=C5C[C@@H](O)CC[C@]5(C)[C@H]4CC[C@]23C)cc(-c2cccc(Br)c2)c1C#N	9.42 µM	> 32 µM	28.5 µM	21.9 µM	–
CCOc1nc([C@H]2CC[C@H]3[C@@H]4CC=C5C[C@@H](O)CC[C@]5(C)[C@H]4CC[C@]23C)cc(-c2cccnc2)c1C#N	5.84 µM	2.84 µM	14.7 µM	> 32 µM	5.18 µM
CCOc1nc([C@H]2CC[C@H]3[C@@H]4CC=C5C[C@@H](O)CC[C@]5(C)[C@H]4CC[C@]23C)cc(-c2ccc(Cl)cc2)c1C#N	10.4 µM	> 32 µM	> 32 µM	> 32 µM	–
CCOc1cc(-c2ccncc2)cc([C@H]2CC[C@H]3[C@@H]4CC=C5C[C@@H](O)CC[C@]5(C)[C@H]4CC[C@]23C)n1	6.37 µM	16.6 µM	4.48 µM	15.7 µM	–
CCOc1nc([C@H]2CC[C@H]3[C@@H]4CC=C5C[C@@H](O)CC[C@]5(C)[C@H]4CC[C@]23C)cc(-c2ccc(C)cc2)c1C#N	> 32 µM	> 32 µM	> 32 µM	> 32 µM	–
CCOc1cc(-c2cccs2)cc([C@H]2CC[C@H]3[C@@H]4CC=C5C[C@@H](O)CC[C@]5(C)[C@H]4CC[C@]23C)n1	15.3 µM	17.6 µM	> 32 µM	> 32 µM	–
CCOc1cc(-c2ccco2)cc([C@H]2CC[C@H]3[C@@H]4CC=C5C[C@@H](O)CC[C@]5(C)[C@H]4CC[C@]23C)n1	10.8 µM	26.2 µM	26.1 µM	> 32 µM	–
CCOc1cc(-c2cccc(Br)c2)cc([C@H]2CC[C@H]3[C@@H]4CC=C5C[C@@H](O)CC[C@]5(C)[C@H]4CC[C@]23C)n1	21.7 µM	> 32 µM	> 32 µM	> 32 µM	–
CCOc1cc(-c2cccnc2)cc([C@H]2CC[C@H]3[C@@H]4CC=C5C[C@@H](OC(C)=O)CC[C@]5(C)[C@H]4CC[C@]23C)n1	6.97 µM	> 32 µM	> 32 µM	> 32 µM	27.9 µM
CCOc1cc(-c2ncccc2Br)cc([C@H]2CC[C@H]3[C@@H]4CC=C5C[C@@H](O)CC[C@]5(C)[C@H]4CC[C@]23C)n1	13.4 µM	> 32 µM	25.8 µM	> 32 µM	–
CCOc1nc([C@H]2CC[C@H]3[C@@H]4CC=C5C[C@@H](O)CC[C@]5(C)[C@H]4CC[C@]23C)cc(-c2ccsc2)c1C#N	12.2 µM	10.6 µM	22.3 µM	30.1 µM	–
CCOc1cc(-c2ccc(Cl)cc2)cc([C@H]2CC[C@H]3[C@@H]4CC=C5C[C@@H](O)CC[C@]5(C)[C@H]4CC[C@]23C)n1	> 32 µM	> 32 µM	19.2 µM	> 32 µM	–
CCOc1nc([C@H]2CC[C@H]3[C@@H]4CC=C5C[C@@H](O)CC[C@]5(C)[C@H]4CC[C@]23C)cc(-c2ccccc2)c1C#N	4.39 µM	13.3 µM	15.8 µM	7.8 µM	–
CCOc1nc([C@H]2CC[C@H]3[C@@H]4CC=C5C[C@@H](O)CC[C@]5(C)[C@H]4CC[C@]23C)cc(-c2ccc(S(C)(=O)=O)cc2)c1C#N	> 32 µM	> 32 µM	> 32 µM	> 32 µM	–
CCOc1nc([C@H]2CC[C@H]3[C@@H]4CC=C5C[C@@H](O)CC[C@]5(C)[C@H]4CC[C@]23C)cc(-c2cccs2)c1C#N	6.98 µM	9.84 µM	23.6 µM	> 32 µM	–
C[C@]12CC[C@H](O)CC1=CC[C@@H]1[C@@H]2CC[C@]2(C)C(c3cccnc3)=CC[C@@H]12 [ABIRATERONE]	5.94 µM	> 32 µM	7.72 µM	13.1 µM	3.29 µM
CCOc1cc(-c2ccc(F)cc2)cc([C@H]2CC[C@H]3[C@@H]4CC=C5C[C@@H](O)CC[C@]5(C)[C@H]4CC[C@]23C)n1	> 32 µM	> 32 µM	> 32 µM	> 32 µM	–
CCOc1nc([C@H]2CC[C@H]3[C@@H]4CC=C5C[C@@H](O)CC[C@]5(C)[C@H]4CC[C@]23C)cc(-c2ccc(Br)cc2)c1C#N	13.7 µM	> 32 µM	> 32 µM	> 32 µM	–
CCOc1cc(-c2ccc(C#N)cc2)cc([C@H]2CC[C@H]3[C@@H]4CC=C5C[C@@H](O)CC[C@]5(C)[C@H]4CC[C@]23C)n1	24.6 µM	> 32 µM	23.7 µM	> 32 µM	–
CCOc1nc([C@H]2CC[C@H]3[C@@H]4CC=C5C[C@@H](O)CC[C@]5(C)[C@H]4CC[C@]23C)cc(-c2cccc([N+](=O)[O-])c2)c1C#N	7.77 µM	27.6 µM	13.1 µM	> 32 µM	–
CCOc1cc(-c2cc(F)cc(F)c2)cc([C@H]2CC[C@H]3[C@@H]4CC=C5C[C@@H](O)CC[C@]5(C)[C@H]4CC[C@]23C)n1	16.5 µM	> 32 µM	> 32 µM	> 32 µM	–
